Experimental data: publication PMC4040673 (Cell Death & Disease, 2014)

Assays:
[1] = test system: isolated mitochondria from HT-22 cells; assay: CCCP-induced depolarization / MPT pore opening in isolated HT-22 mitochondria; assay type: cell-based, mouse; conditions: 50 μM CCCP
In short: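 Then treated with 50 μM CCCP protonophore. Δψm followed with 20 nM DiOC6(3) on a fluorescence plate reader. Measurements in triplicate, representative of at least three independent experiments.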

HT-22 cells [2] = assay: Intracellular Ca2+; assay type: cell-based, mouse; conditions: glutamate 12 h, Fluo-4; n = 8
In short: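 Transfected HT-22 cells seeded in 96-well plates and grown 24 h, then treated with 2 mM glutamate for 12 h. Fluo-4 AM (5 μM) added to the medium for 30 min. After washing, fluorescence read on a plate reader at excitation 485 nm and emission 520 nm.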

CypA [3] = biological target: CypA (Homo sapiens, UniProt P62937); assay: SPR direct binding to immobilized CypA
tAIF = assay: SPR binding of peptides to tAIF; design: species or system mouse; conditions: direct binding to immobilized protein, applied concentration range
HT-22 cells [4] = assay: Cell viability; assay type: cell-based, mouse; conditions: siRNA transfected (Lipofectamine-2000), glutamate 2 mM, 12 h
In short: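 HT-22 cells seeded at 10 000 cells/well in 96-well plates, in DMEM with 10% heat-inactivated calf serum at 37 °C. siRNA transfected with Lipofectamine-2000, then exposed to 2 mM glutamate for 12 h. MTT at 0.5 mg/ml for 1 h; absorbance read at 570 nm with 630 nm reference. Controls set to 100%. At least three repeats, n=8 per condition.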

HT-22 cells [5] = assay: Annexin-V-FITC/PI flow cytometry in glutamate-treated HT-22 cells; assay type: cell-based, mouse; conditions: siRNA transfected; glutamate 2 mM
In short: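 HT-22 cells grown at 37 °C, 5% CO2 in DMEM with 10% heat-inactivated calf serum. Transfected with scrambled or mouse CypA siRNA (Lipofectamine-2000), then given 2 mM glutamate. Stained with Annexin-V-FITC/PI by kit and run on a FACScan: FITC excited at 488 nm, emission 530±40 nm; PI excited at 488 nm, emission 680±30 nm. Experiments repeated at least three times.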

HT-22 cells [6] = assay: Real-time impedance; assay type: cell-based, mouse; conditions: siRNA transfected; glutamate 2 mM, ~15 h, n=8
AIF = assay type: cell-based, mouse; conditions: peptide 50 μM or siRNA transfected; glutamate 2 mM, 12 h
In short: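 HT-22 cells carried siRNA (Lipofectamine-2000) or 50 μM peptide (cationic lipid protein-transfection reagent) and were seeded on chamber slides. Exposed to 2 mM glutamate for 12–14 h. Fixed in 4% paraformaldehyde, permeabilised with 0.04% Triton X, and immunostained for AIF with Alexa 568/488 secondaries and DAPI. Imaged by confocal laser scanning with a 63× 1.4-NA oil objective.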

HT-22 cells [7] = assay: Cell viability of glutamate-treated HT-22 cells in medium without Ca2+; assay type: cell-based, mouse; conditions: glutamate 2 mM, 12–14 h, n=4
CypA [8] = assay: siRNA knockdown of CypA; assay type: cell-based, mouse; conditions: HT-22, RT-PCR and immunoblotting
In short: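 HT-22 cells transfected with scrambled or mouse CypA siRNA (Lipofectamine-2000). One-step RT-PCR on total RNA, GAPDH as reference: cDNA step 60 °C 30 min, 95 °C 2 min, then 30 cycles of 95 °C 30 s, 57 °C 1 min, 70 °C 2 min. Lysates run on SDS-PAGE and blotted to PVDF. Primary antibody overnight at 4 °C, HRP secondary 1:2500, chemiluminescence; tubulin or actin as loading control.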

Sequence of CypA (Homo sapiens, UniProt P62937) (P62937 whole entry): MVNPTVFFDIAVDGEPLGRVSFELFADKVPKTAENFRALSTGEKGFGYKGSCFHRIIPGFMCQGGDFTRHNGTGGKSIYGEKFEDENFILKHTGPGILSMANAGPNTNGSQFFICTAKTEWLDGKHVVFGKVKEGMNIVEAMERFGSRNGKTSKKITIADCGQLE

Compound: N#CC(C#N)=NNc1cccc(Cl)c1 [CCCP, carbonyl cyanide m-chlorophenyl hydrazone]
- loss of Δψm induced by CCCP [1]: strong loss of Δψm

Compound: N[C@@H](CCC(=O)O)C(=O)O [Glutamate]
- intracellular Ca2+ concentration induced by glutamate (HT-22 cells [2]): dose-dependent increase

Compound: ILPEYLSNWTMEKVRREG [AIF(343–360)]
- affinity for CypA (in words) (CypA [3]): very weak affinity
- fold lower affinity for CypA compared with AIF(370–394) (CypA [3]; ratio of KD values): 1000 fold
- affinity to tAIF (in words) (tAIF): No affinity to tAIF was detected

Compound: siCypA: mouse siRNA targeting CypA: siCypAFw 5′-CUGAAUGGCUGGAUGGCAA-3′ and siCypARev 5′-UUGCCAUCCAGCCAUUCAG-3′ (chemistry not given here)
- protection against glutamate-induced cell death by siRNA, MTT (HT-22 cells [4]): full protection
- protection against glutamate-induced cell death by siRNA, Annexin-V/PI (HT-22 cells [5]): full protection
- protection against glutamate-induced cell death by siRNA, impedance (HT-22 cells [6]): full protection
- glutamate-induced nuclear translocation of AIF (AIF): very weak nuclear AIF staining
- protective effect combined with depletion of extracellular Ca2+ (HT-22 cells [7]): additive protective effects to depletion of extracellular Ca^2+
- CypA expression after siRNA (CypA [8]): significantly reduced
